Data on one molecule can be found in ChEMBL document CHEMBL4304743, “Discovery of ( E)- N1-(3-Fluorophenyl)- N3-(3-(2-(pyridin-2-yl)vinyl)-1 H-indazol-6-yl)malonamide (CHMFL-KIT-033) as a Novel c-KIT T670I Mutant Selective Kinase Inhibitor for Gastrointestinal Stromal Tumors (GISTs)” (J Med Chem, 2019).

SMILES strings stand for the structures. The source made the active and inactive calls. The calls are words filed in the database; no cut-off is given here.

Data set [1] has as its system Mus musculus. Briefly: Inhibition of c-KIT phosphorylation at Y703 residue in tumor of human GIST5R cells xenografted in nude mouse at 100 mg/kg, po administered as single dose and measured at 2 hrs. The data set is classed as functional, organism-based. In outline: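 Female nu/nu mice bearing subcutaneous GIST-5R xenografts (cells in Matrigel, right flank) given one oral gavage dose of 100 mg/kg in HKI suspension (0.5% methocellulose/0.4% Tween80 in ddH2O). Tumors collected over a 2 h time course; p-c-KIT, p-ERK and p-AKT assessed by Western blot; plasma drug levels monitored in parallel.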
For orientation: In xenograft studies the graft and the host belong to different species.

Data set [2] concerns Mast/stem cell growth factor receptor Kit (Homo sapiens), P10721 [V559D]. The data set can be described thus: Inhibition of TEL fused c-KIT V559D mutant (unknown origin) transfected in mouse BAF3 cells assessed as growth inhibition after 72 hrs by CCK8 assay. The data set is classed as cell-based. In outline: (§1)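 Tel-c-KIT-transformed BaF3 lines (IL-3 independent) kept in RPMI 1640 with 10% FBS, 2% L-glutamine and pen/strep. Cells at 1.5 to 5 × 10^4 cells/mL mixed with graded compound and incubated 72 h at 37 °C, 5% CO2. Viability by CCK-8 absorbance at 450 nm, normalized to DMSO. GI50 from dose–response fit.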
In general terms: Formazan colour is commonly taken as a measure of viable cells.

In data set [3] the target is Serine/threonine-protein kinase pim-3 (Homo sapiens, UniProt Q86V86). Briefly: Inhibition of wild-type human partial length PIM3 (G16 to A317 residues) expressed in bacterial expression system after 1 hr by Z-LYTE assay.
The target of data set [4] is Serine/threonine-protein kinase 25 (Homo sapiens, UniProt O00506). Briefly: Inhibition of wild-type human partial length STK25 (V14 to H295 residues) expressed in bacterial expression system after 1 hr by Z-LYTE assay.
Data set [5] is described as follows: MRT (0 to infinity) in Sprague-Dawley rat at 1 mg/kg, iv measured after 2 to 720 mins by LC-tandem mass spectrometry analysis. The data set is classed as ADME, organism-based. The settings on record: in vivo. In outline:
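Male Sprague–Dawley rats (190-210 g), fasted 12 h, given 1 mg/kg i.v. or 10 mg/kg p.o. in DMSO/5% glucose water (1:9). Blood sampled at 2–720 min (i.v.) or 5–720 min (p.o.). Plasma proteins precipitated with methanol using caffeine internal standard, then LC-MS/MS. Noncompartmental analysis; F = AUC0-∞ ratio corrected for dose; triplicate ±SD.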

Data set [6] relates to Mast/stem cell growth factor receptor Kit (Homo sapiens), P10721 [D816H]. The data set can be described thus: Inhibition of TEL fused c-KIT D816H mutant (unknown origin) transfected in mouse BAF3 cells assessed as growth inhibition after 72 hrs by CCK8 assay. The format is cell-based. In outline:
as §1

The test system of data set [7] is Mast/stem cell growth factor receptor Kit (Homo sapiens), P10721 [UNDEFINED MUTATION]. Briefly: Inhibition of c-KIT 560 to 578 deletion/T670I double mutant in human GISTT1 cells assessed as reduction in AKT phosphorylation at S473 residue at 0.1 uM to 3 uM after 1 hr by Western blot analysis. The data set is classed as cell-based. In outline: (§2)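 Serial compound dilutions applied for 1 h to GIST-T1, GIST-T1-T670I (CRISPR/Cas9 T670I knock-in, clone confirmed by Sanger sequencing) or GIST-5R cells in DMEM with 10% FBS. Cells then lysed and phospho-proteins detected by standard Western blotting.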
Background: A western blot detects proteins with antibodies after separation by electrophoresis.

Data set [8] shares this test system. Briefly: Inhibition of c-KIT 560 to 578 deletion/T670I double mutant in human GISTT1 cells assessed as reduction in ERK phosphorylation at T202/Y204 residue at 0.1 uM to 3 uM after 1 hr by Western blot analysis. The format is cell-based. In outline: as §2
Data set [9] can be described thus: Tmax in mouse at 1 mg/kg, iv measured after 2 to 720 mins by LC-tandem mass spectrometry analysis. The format is ADME, organism-based. The settings on record: in vivo.
A short description of data set [10]: AUC (0 to t) in Sprague-Dawley rat at 1 mg/kg, iv measured after 2 to 720 mins by LC-tandem mass spectrometry analysis. The data set is classed as ADME, organism-based. The settings on record: in vivo. In outline: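 Male Sprague-Dawley rats (190-210 g), fasted 12 h, randomized into two groups: 1 mg/kg i.v. or 10 mg/kg p.o., both formulated in 10% DMSO/90% of 5% glucose water. Blood sampled at 2-720 min (i.v.) or 5-720 min (p.o.). Plasma protein-precipitated with methanol, caffeine internal standard, LC-MS/MS. Noncompartmental analysis; triplicate, ±SD.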

Data set [11] relates to Mast/stem cell growth factor receptor Kit (Homo sapiens), P10721 [D816V]. Briefly: Inhibition of TEL fused c-KIT D816V mutant (unknown origin) transfected in mouse BAF3 cells assessed as growth inhibition after 72 hrs by CCK8 assay. The format is cell-based. In outline:
as §1

Data set [12] deals with Mast/stem cell growth factor receptor Kit (Homo sapiens), P10721 [V559A]. Briefly: Inhibition of TEL fused c-KIT V559A mutant (unknown origin) transfected in mouse BAF3 cells assessed as growth inhibition after 72 hrs by CCK8 assay. The data set is classed as cell-based. In outline:
as §1

Data set [13] has as its target Mast/stem cell growth factor receptor Kit (Homo sapiens, UniProt P10721, T670I). The data set can be described thus: Inhibition of TEL fused wild type c-KIT T670I mutant (unknown origin) transfected in mouse BaF3 cells assessed as reduction in phosphorylation at Y703 residue after 2 hrs by Western blot analysis. The format is cell-based.
Data set [14] concerns Mus musculus. The data set can be described thus: Inhibition of AKT phosphorylation at […] residue in tumor of human GIST5R cells xenografted in nude mouse at 100 mg/kg, po administered as single dose and measured after 2 hrs. The format is functional, organism-based. A digest of the protocol:
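Female nu/nu mice bearing subcutaneous GIST-5R tumors (cells in Matrigel, right flank) given one oral dose of 100 mg/kg in 0.5% methylcellulose/0.4% Tween80. Tumors collected over a 2 h time course. p-c-KIT, p-ERK and p-AKT measured alongside plasma drug levels.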

A short description of data set [15]: Antitumor activity against human GIST5R cells xenografted in nude mouse assessed as tumor growth inhibition at 100 mg/kg, po administered […] via gavage for 28 days relative to control. The settings on record: 672 h, read-out: TGI. The format is functional. In outline: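 Female nu/nu mice (5 weeks old) given subcutaneous right-flank GIST-5R cells in Matrigel. Dosing began at tumors of 200-400 mm3; randomized, 4 mice per group. Daily oral dosing (QD) at 25, 50 or 100 mg/kg in 0.5% methylcellulose/0.4% Tween80, or vehicle alone, for 28 days. Body weight and tumor volume, (W²×L)/2, measured daily; mean±SEM.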

In another data set the test system is GISTT1. Briefly: Induction of apoptosis in human GISTT1 cells harboring c-KIT 560 to 578 deletion/T670I double mutant assessed as increase in cleaved PARP level after 24 hrs by Western blot analysis. The format is functional, cell-based. A digest of the protocol:
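GIST-T1-T670I cells grown in DMEM with 10% FBS, exposed to serially diluted compound for 24 h. Apoptosis read by Western blot with PARP and GAPDH antibodies.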

Data set [16] has as its system Mast/stem cell growth factor receptor Kit (Homo sapiens), P10721 [UNDEFINED MUTATION]. The data set can be described thus: Inhibition of c-KIT 560 to 578 deletion mutant in human GISTT1 cells assessed as reduction in STAT3 phosphorylation at 0.1 uM to 3 uM after 1 hr by Western blot analysis. The data set is classed as cell-based. In outline:
as §2

Sequence of Mast/stem cell growth factor receptor Kit (Homo sapiens), P10721 [UNDEFINED MUTATION] (P10721 whole entry, looked up, stated change not applied): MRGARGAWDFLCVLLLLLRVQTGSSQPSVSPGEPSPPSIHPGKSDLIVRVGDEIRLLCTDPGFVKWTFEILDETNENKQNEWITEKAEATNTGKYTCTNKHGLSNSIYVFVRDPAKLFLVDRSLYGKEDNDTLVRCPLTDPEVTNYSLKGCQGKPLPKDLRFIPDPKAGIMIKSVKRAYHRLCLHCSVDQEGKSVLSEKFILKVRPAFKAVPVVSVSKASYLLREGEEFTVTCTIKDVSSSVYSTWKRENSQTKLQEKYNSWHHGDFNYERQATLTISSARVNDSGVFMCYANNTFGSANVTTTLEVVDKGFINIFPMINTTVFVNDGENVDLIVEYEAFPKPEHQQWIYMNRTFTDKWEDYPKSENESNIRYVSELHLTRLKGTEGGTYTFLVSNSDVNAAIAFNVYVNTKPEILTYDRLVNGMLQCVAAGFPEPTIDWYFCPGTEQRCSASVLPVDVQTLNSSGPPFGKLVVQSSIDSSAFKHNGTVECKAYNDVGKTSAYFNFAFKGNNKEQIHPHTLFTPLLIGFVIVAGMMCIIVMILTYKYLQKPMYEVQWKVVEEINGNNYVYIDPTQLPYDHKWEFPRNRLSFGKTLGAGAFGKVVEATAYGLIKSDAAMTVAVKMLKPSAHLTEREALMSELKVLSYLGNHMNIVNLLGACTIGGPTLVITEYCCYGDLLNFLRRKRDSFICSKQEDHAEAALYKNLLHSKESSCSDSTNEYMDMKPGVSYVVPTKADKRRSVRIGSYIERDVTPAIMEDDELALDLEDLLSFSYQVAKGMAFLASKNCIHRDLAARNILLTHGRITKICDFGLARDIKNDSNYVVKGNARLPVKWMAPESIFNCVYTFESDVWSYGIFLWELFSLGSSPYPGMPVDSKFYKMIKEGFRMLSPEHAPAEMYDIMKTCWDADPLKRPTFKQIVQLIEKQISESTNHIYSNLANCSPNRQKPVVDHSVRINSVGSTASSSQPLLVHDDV
Sequence of Serine/threonine-protein kinase 25 (O00506 whole entry, the tested form may be a part): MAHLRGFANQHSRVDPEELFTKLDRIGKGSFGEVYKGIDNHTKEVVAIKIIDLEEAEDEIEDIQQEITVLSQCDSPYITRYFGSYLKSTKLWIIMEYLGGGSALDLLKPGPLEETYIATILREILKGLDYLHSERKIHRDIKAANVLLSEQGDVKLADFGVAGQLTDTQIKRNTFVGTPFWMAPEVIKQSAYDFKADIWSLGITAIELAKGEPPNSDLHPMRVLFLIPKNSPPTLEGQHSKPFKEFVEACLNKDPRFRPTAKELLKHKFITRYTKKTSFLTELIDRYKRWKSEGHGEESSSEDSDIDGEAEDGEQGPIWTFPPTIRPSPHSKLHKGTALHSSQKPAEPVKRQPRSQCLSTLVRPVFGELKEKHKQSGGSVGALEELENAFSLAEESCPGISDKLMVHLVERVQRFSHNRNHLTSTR
Sequence of Mast/stem cell growth factor receptor Kit (Homo sapiens), P10721 [V559A] (P10721 whole entry V559A, the tested form may be a part): as the sequence (P10721 whole entry, looked up, stated change not applied) above, with V559A counted along it
Sequence of Mast/stem cell growth factor receptor Kit (Homo sapiens), P10721 [V559D] (P10721 whole entry V559D, the tested form may be a part): as the sequence (P10721 whole entry, looked up, stated change not applied) above, with V559D counted along it
Sequence of Mast/stem cell growth factor receptor Kit (Homo sapiens), P10721 [D816V] (P10721 whole entry D816V, the tested form may be a part): as the sequence (P10721 whole entry, looked up, stated change not applied) above, with D816V counted along it
Sequence of Mast/stem cell growth factor receptor Kit (Homo sapiens), P10721 [D816H] (P10721 whole entry D816H, the tested form may be a part): as the sequence (P10721 whole entry, looked up, stated change not applied) above, with D816H counted along it
Sequence of Mast/stem cell growth factor receptor Kit (P10721 26-976 T670I limits assumed): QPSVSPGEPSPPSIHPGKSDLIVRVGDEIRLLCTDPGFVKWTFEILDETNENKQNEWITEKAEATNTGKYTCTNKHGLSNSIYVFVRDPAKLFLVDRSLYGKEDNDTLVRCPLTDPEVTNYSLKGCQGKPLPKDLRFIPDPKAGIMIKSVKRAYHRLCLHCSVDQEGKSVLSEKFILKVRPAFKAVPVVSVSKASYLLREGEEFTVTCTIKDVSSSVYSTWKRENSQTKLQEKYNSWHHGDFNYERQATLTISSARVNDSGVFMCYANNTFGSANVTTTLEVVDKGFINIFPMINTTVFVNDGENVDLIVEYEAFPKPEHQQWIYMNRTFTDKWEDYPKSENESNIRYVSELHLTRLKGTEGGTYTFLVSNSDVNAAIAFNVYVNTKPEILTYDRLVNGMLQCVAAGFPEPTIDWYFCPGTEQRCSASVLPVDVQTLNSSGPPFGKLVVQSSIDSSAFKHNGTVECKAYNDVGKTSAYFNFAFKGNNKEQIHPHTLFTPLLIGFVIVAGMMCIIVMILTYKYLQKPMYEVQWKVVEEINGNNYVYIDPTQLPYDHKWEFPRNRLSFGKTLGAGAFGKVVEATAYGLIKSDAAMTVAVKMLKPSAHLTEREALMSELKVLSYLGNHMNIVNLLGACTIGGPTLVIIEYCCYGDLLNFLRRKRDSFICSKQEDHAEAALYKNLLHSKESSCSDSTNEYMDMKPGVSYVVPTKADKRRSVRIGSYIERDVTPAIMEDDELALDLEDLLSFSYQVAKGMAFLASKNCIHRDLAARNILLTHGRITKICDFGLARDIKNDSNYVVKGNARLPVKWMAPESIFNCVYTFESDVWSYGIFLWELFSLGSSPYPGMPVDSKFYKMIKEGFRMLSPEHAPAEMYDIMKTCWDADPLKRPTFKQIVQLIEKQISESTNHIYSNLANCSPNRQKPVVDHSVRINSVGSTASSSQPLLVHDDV

As to `O=C(CC(=O)Nc1ccc2c(/C=C/c3ccccn3)n[nH]c2c1)Nc1cccc(F)c1`, the inhibition result (in the data set on Mus musculus [1]; in data set [7]; in [8]) was “Active” in each case. The concentration for 50% growth inhibition (GI50) was 8 nM in [2], 6840 nM in data set [6], 3460 nM in data set [11] and 31 nM in data set [12]. The IC50 in data set [3] and in data set [4] was greater than 10000 nM each time. Also, in [5], the MRT inf came to 6.4 h. In addition, in data set [9], the Tmax was found to be 1.8 min. In addition, the AUC(0-t) in [10] amounted to 259 ng·h/mL. In addition, in [13], the EC50 was 77 nM. Moreover, the inhibition entry (in the data set on Mus musculus [14]; in data set [16]) was “inactive” throughout. In addition, the inhibition in vivo at 100 mg/kg in data set [15] stood at 83%. Also, in the data set on GISTT1, the Activity result is “Dose-dependent effect”.

Usually GI50 stands for the concentration giving 50% growth inhibition. As usually defined, the IC50 is the concentration that inhibits the measured activity by half. A lower IC50 goes with higher potency. The term MRT inf denotes a mean duration of stay, worked out from the concentration-time curve. In general, Tmax refers to the time from dosing to the highest level. What is called AUC(0-t) is exposure summed from dosing to a finite time, without extrapolation to infinity. A word on the EC50: it is the concentration that produces a half-maximal response.
